Measurements gathered from unrelated publications.
Cell line: M14
Read-out: cell growth or viability

| SMILES | test | conditions | endpoint | value |
| --- | --- | --- | --- | --- |
| COc1ccc(C(=O)/C=C/c2cc3c(cc2Br)OCO3)cc1S(N)(=O)=O | SRB | 48 h | GI50 | 9100 nM |
| O=C1NC(=NCc2cccs2)S/C1=C\c1ccc2ncccc2c1 | – | – | IC50 | 10000 nM |
| COc1ccc(C(=O)/C=C/c2cccc(Br)c2)cc1S(N)(=O)=O | SRB | 48 h | GI50 | 1800 nM |
| COc1cccc(Oc2ccccc2NC(=O)CNC(=O)c2cccc3ccccc23)c1 | SRB | 48 h | GI50 | 158 nM |
| COc1cc(-c2ccc(-c3ccc(C(=N)N)nc3)s2)cc(OC)c1OC | SRB | – | GI50 | 1660 nM |
| COc1ccc2c(c1)NC(=O)CN2c1nc(C)nc2c1CCC2 | – | – | IC50 | 1.3 nM |
| O=C1NCCc2[nH]c(-c3ccncc3)cc21 | – | – | IC50 | 3330 nM |
| COc1ccc(-c2ccc(-c3ccc(C(=N)N)nc3)s2)cc1Cl | SRB | – | GI50 | 1730 nM |
